Source: ChEMBL document CHEMBL1938337, “Discovery of novel, potent, and selective inhibitors of 3-phosphoinositide-dependent kinase (PDK1)” (J Med Chem, 2011)
≈ marks a conversion by molar mass, not a printed value.

How the values were obtained:
[1] = target: Phosphatidylinositol 4,5-bisphosphate 3-kinase catalytic subunit alpha isoform (Mus musculus, UniProt P42337); assay: Inhibition of mouse PI3Kalpha after 30 mins by fluorescence polarization assay
Summary of the method: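 Mouse PI3Kα 0.5 nM with 30 μM PIP₂, 5 mM MgCl₂, 200 μM ATP, 30 min at room temperature (~22 °C); stopped with 10 mM EDTA. Then 3 min with detector mix of 480 nM GST-Grp1 PH domain and 12 nM TAMRA-PIP₃. Fluorescence polarization read in 50 mM Hepes pH 7.4, 150 mM NaCl, 5 mM DTT, 0.05% CHAPS. Duplicate points, nonlinear regression fit.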

[2] = target: T1, 3-phosphoinositide-dependent protein kinase 1 (Homo sapiens, UniProt O15530); assay: Inhibition of recombinant human His-tagged PDK1 catalytic domain using Ac-Sox-PKTFCGTPEYLAPEVRREPRILSEEEQEMFRDFDYIAD-NH2 as substrate by fluorescence-based spectrophotometry
T1 sequence (O15530 whole entry): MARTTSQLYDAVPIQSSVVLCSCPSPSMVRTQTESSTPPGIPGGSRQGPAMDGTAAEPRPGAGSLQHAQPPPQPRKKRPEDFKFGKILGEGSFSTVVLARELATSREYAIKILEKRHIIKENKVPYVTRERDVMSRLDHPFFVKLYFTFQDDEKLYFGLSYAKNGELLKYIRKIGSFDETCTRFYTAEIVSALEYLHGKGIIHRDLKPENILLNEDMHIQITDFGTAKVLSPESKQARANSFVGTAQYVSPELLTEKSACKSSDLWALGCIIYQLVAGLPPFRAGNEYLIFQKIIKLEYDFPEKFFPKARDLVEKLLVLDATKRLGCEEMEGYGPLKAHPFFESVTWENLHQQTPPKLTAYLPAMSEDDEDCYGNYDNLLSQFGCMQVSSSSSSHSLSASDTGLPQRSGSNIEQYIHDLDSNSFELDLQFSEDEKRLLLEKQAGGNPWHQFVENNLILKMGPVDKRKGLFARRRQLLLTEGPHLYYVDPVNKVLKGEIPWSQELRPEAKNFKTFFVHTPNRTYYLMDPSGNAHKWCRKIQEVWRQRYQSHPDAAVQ

[3] = Solubility of the compound at pH 6.5; assay type: physicochemical; settings: buffer
[4] = Passive permeability in canine kidney cells; assay type: ADME, cell-based, Canis lupus familiaris; settings: dog; read-out: permeability
[5] = Clearance in human liver microsomes; assay type: ADME, Microsome; settings: read-out: CLH
[6] = Inhibition of recombinant GST-tagged P70S6K using 5FAM-KRSRTRTDSYSAGQ-COOH as substrate by fluorescence based assay
Summary of the method: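 GST-tagged P70S6K (a.a. 1-421) at 5 nM, 50 μM ATP, 5 μM 5FAM-peptide. Product separated from substrate by charge (electrophoretic mobility shift, −2500/−500 V). Duplicates, nonlinear regression fit.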

[7] = target: RAC-alpha serine/threonine-protein kinase (Homo sapiens, UniProt P31749); assay: Inhibition of His-tagged AKT1 using 5FAM-GRPRTSSFAEGCONH2 as substrate by fluorescence based assay
Chain of RAC-alpha serine/threonine-protein kinase (P31749 whole entry): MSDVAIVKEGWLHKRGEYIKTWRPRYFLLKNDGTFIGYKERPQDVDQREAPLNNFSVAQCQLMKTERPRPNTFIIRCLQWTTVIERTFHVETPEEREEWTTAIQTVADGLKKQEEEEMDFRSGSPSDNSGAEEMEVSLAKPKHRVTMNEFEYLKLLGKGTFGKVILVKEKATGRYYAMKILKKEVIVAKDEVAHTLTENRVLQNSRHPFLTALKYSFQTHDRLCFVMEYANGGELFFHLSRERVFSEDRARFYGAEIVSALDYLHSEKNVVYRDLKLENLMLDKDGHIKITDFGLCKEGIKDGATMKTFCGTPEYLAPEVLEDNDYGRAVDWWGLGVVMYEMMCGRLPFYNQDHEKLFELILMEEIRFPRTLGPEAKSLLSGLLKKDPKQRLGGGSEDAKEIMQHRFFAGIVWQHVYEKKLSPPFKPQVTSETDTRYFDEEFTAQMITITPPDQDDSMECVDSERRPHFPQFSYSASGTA

[8] = target: Serine/threonine-protein kinase mTOR (Homo sapiens, UniProt P42345); assay: Inhibition of GST-tagged mTOR assessed as phosphorylation at Thr46 in GFP-4E-BP1 substrate by TR-FRET assay
Summary of the method: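 GST-tagged mTOR (aa 1360-2549) at 1 nM, with 0.4 μM GFP-4E-BP1 and 40 μM ATP. Buffer: 50 mM Hepes pH 7.4, 10 mM MgCl2, 1 mM EGTA, 0.01% Tween-20, at about 22 °C. A terbium anti-phospho-Thr46 antibody was added at the end, and the read-out was TR-FRET. Duplicate data fitted by nonlinear regression. Concentrations are final.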

CYP3A4 = CYP3A4 (Homo sapiens, UniProt P08684); assay: Inhibition of CYP3A4 at 3 uM; assay type: ADME
Chain of CYP3A4 (P08684 whole entry): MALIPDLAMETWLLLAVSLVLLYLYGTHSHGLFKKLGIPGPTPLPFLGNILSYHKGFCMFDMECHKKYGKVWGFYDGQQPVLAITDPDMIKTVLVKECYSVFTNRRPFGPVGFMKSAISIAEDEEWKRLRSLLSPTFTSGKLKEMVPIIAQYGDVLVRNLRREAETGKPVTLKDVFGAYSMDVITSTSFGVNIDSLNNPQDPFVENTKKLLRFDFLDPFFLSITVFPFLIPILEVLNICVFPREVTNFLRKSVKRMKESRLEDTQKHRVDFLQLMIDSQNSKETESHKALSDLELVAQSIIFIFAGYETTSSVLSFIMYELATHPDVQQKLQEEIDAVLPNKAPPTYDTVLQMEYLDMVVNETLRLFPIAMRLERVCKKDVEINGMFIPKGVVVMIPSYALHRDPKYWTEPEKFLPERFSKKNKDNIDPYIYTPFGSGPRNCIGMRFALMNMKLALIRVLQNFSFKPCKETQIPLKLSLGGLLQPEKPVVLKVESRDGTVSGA

CYP3A4 (Homo sapiens) [9] = assay: Inhibition of CYP3A4 at 3 uM
CYP3A4 (Homo sapiens) [10] = assay: Inhibition of CYP3A4 at 3 uM; remark: listed apart in the source
CYP3A4 (Homo sapiens) [11] = assay: Inhibition of CYP3A4 at 3 uM; remark: listed apart in the source

Chain of Phosphatidylinositol 4,5-bisphosphate 3-kinase catalytic subunit alpha isoform (P42337 whole entry, the tested form may be a part, canonical isoform): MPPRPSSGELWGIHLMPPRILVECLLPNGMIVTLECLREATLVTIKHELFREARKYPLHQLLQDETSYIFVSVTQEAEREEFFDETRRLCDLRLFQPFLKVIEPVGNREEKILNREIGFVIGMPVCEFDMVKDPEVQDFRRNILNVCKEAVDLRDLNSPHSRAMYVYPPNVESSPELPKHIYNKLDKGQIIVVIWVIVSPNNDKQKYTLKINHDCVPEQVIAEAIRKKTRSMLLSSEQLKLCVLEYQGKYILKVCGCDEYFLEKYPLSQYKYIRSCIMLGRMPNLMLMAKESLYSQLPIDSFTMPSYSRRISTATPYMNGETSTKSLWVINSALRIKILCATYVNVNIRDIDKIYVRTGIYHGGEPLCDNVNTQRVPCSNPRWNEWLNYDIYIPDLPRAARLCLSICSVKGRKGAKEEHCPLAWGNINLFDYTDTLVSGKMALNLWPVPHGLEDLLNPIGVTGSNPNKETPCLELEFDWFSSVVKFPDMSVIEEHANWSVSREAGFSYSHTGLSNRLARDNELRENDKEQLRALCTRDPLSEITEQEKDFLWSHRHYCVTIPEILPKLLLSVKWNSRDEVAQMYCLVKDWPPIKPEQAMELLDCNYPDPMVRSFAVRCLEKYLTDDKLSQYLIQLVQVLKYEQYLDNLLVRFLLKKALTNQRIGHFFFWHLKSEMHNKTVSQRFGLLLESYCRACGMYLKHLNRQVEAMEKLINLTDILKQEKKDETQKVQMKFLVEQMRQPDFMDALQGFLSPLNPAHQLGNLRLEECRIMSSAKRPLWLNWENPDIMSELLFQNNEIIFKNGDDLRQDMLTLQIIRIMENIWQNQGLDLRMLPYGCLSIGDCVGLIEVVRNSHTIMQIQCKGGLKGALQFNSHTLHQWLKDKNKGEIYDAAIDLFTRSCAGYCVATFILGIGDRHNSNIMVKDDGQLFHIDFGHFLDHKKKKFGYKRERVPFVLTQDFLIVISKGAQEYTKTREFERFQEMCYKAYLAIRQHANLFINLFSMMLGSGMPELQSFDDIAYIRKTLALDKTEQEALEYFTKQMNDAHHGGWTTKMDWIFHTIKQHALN

SMILES | Ki [1] [nM] | Ki [2] [nM] | solubility [3] [µM] | Papp [4] [×10⁻⁶ cm/s] | microsomal CLint [5] [µL/min/mg] | Ki [6] [nM] | Ki [7] [nM] | Ki [8] [nM] | inhibition at 3 µM (CYP3A4) [%] | inhibition at 3 µM (CYP3A4 (Homo sapiens) [9]) [%] | inhibition at 3 µM (CYP3A4 (Homo sapiens) [10]) [%] | inhibition at 3 µM (CYP3A4 (Homo sapiens) [11]) [%]
CC(C)n1cc(C(=O)c2cncc(NCCc3cccnc3)n2)c2c(N)ncnc21 | 250 |  |  |  |  |  |  |  |  |  |  | 
CNc1cncc(C(=O)c2cn(C(C)C)c3ncnc(N)c23)n1 |  | 100 |  |  |  |  |  |  |  |  |  | 
CC(C)n1cc(C(=O)c2cncc(N[C@@H]3CCC[C@@H]3c3ccc(F)cc3)n2)c2c(N)ncnc21 | 320 | 0.6 | 6 (≈ 2.76 µg/mL) | 6 | 160 | 230 | 210 | 3900 |  |  |  | 
CC(C)n1cc(C(=O)c2cncc(N(C)[C@@H]3CCC[C@@H]3c3ccc(F)cc3)n2)c2c(N)ncnc21 | 650 | 0.9 |  |  |  |  |  |  |  |  |  | 
CC(C)n1cc(C(=O)c2cncc(N[C@@H]3CCO[C@@H]3c3ccc(F)cc3)n2)c2c(N)ncnc21 | 430 | 1.3 | 120 (≈ 55.4 µg/mL) | 13 | 220 | 61 | 230 | 3900 |  |  |  | 
CC(C)n1cc(C(=O)c2cncc(N[C@@H]3CNC[C@@H]3c3ccc(F)cc3)n2)c2c(N)ncnc21 | 370 | 2.5 | 480 (≈ 221 µg/mL) | 2 | 59 | 11 | 10 | 1100 | 27 | 27 | 27 | 27
CC(C)n1cc(C(=O)c2cncc(N[C@@H]3CCN[C@@H]3c3ccc(F)cc3)n2)c2c(N)ncnc21 | 150 | 1 | 520 (≈ 239 µg/mL) | 5 | 92 | 120 | 100 | 2100 |  |  |  | 
CC(C)n1cc(C(=O)c2cncc(N[C@@H]3CCC[C@@H]3c3ccccc3)n2)c2c(N)ncnc21 | 130 | 2 |  |  |  |  |  |  |  |  |  | 
CC(C)n1cc(C(=O)c2cncc(N[C@@H]3COC[C@@H]3c3ccc(F)cc3)n2)c2c(N)ncnc21 | 570 |  | 23 (≈ 10.6 µg/mL) | 13 | 160 | 170 | 260 | 500 |  |  |  | 
